Experimental data: ChEMBL document CHEMBL4265873, “Design and discovery of silybin analogues as antiproliferative compounds using a ring disjunctive - Based, natural product lead optimization approach” (Eur J Med Chem, 2017)
Activity calls are given as the source filed them. The rule behind the calls is not given here.

Tests used:
ZR-75-1 = experiment: Cytotoxicity in human ZR-75-1 cells assessed as reduction in cell viability incubated for 68 hrs by MTT assay; assay type: functional, cell-based; conditions: ZR-75-1, 68 h
Summary of the method: (§1)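 Cells were trypsinised and seeded at 5x10^3 cells/well. Compound was added at 0, 0.1, 0.3, 1, 3, 10, 30 and 100 µM for 68 h. MTT (4 mg/mL solution) was then added for 4 h, and the formazan was dissolved in DMSO. Absorbance read at 570 nm. IC50 was derived from % survival across the eight concentrations. Mean ± SD of three independent experiments, each in triplicate.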

BT-20 = experiment: Cytotoxicity in human BT20 cells assessed as reduction in cell viability incubated for 68 hrs by MTT assay; assay type: functional, cell-based; conditions: BT-20, 68 h; summary of the method: as §1
DU-145 = experiment: Cytotoxicity in human DU145 cells assessed as reduction in cell viability incubated for 68 hrs by MTT assay; assay type: functional, cell-based; conditions: DU-145, 68 h; summary of the method: as §1
PANC-1 = experiment: Cytotoxicity in human PANC1 cells assessed as reduction in cell viability incubated for 68 hrs by MTT assay; assay type: functional, cell-based; conditions: PANC-1, 68 h; summary of the method: as §1
A2780 [1] = experiment: Cytotoxicity in human A2780 cells assessed as reduction in cell viability incubated for 68 hrs by MTT assay; assay type: functional, cell-based; conditions: A2780, 68 h; summary of the method: as §1
[2] = Cytotoxicity in human CRL1459 cells assessed as reduction in cell viability incubated for 68 hrs by MTT assay; assay type: cell-based; summary of the method: as §1
[3] = Selectivity index, ratio of IC50 for cytotoxicity in HEK293 cells incubated for 68 hrs by MTT assay to IC50 for cytotoxicity in human OV2008 cells incubated for 68 hrs by MTT assay; assay type: toxicity, cell-based; conditions: HEK293 cells versus OV2008 cells, read-out: Ratio IC50
[4] = Selectivity index, ratio of IC50 for cytotoxicity in CHO cells incubated for 68 hrs by MTT assay to IC50 for cytotoxicity in human OV2008 cells incubated for 68 hrs by MTT assay; assay type: toxicity, cell-based; conditions: Chinese hamster (CHO cells), CHO cells versus OV2008 cells, read-out: Ratio IC50
[5] = Selectivity index, ratio of IC50 for cytotoxicity in HEK293 cells incubated for 68 hrs by MTT assay to IC50 for cytotoxicity in human A2780 cells incubated for 68 hrs by MTT assay; assay type: toxicity, cell-based; conditions: HEK293 cells versus A2780 cells, read-out: Ratio IC50
A2780 [6] = experiment: Induction of morphological changes in human A2780 cells at 1 to 4 uM incubated for 68 hrs; assay type: functional, cell-based
Summary of the method: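 OV2008 and A2780 cells, with CHO alongside, were exposed to 0, 1, 2 or 4 µM for 68 h. Each triplicate treatment was photographed at 20X under an inverted microscope to assess morphology.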

2008 [7] = experiment: Inhibition of cell proliferation of human OV2008 cells at 1 to 8 uM incubated for 10 to 50 hrs; assay type: functional, cell-based
Summary of the method: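 OV2008 or A2780 cells were seeded at low density (1x10^3 cells/well) and given 0, 2, 4 or 8 µM. Live-cell images were taken every 2 h for up to 48 h. Confluence at each time point was quantified with a confluence mask and plotted as timeline curves. Means ± SD of three independent experiments.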

A2780 [8] = experiment: Induction of apoptosis in human A2780 cells assessed as apoptosis cells level at 4 uM incubated for 12 hrs by Alexa Fluor 488 annexin V and mito-tracker red CMXRos dye staining based flow cytometry (reference value: 0.0%); assay type: functional
Summary of the method: (§2)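 Cells in complete medium were treated with 0, 2 or 4 µM for 12 h, then trypsinised. They were stained with MitoTracker Red (4 µL of 10 µM working solution per 1 mL of cells) for 30 min at 37 °C under 5% CO2. Cells were then resuspended in annexin-binding buffer with Alexa Fluor 488 annexin V for 15 min. Flow cytometry emission read at 530 and 585 nm. Two independent experiments, each in triplicate.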

2008 [9] = experiment: Reduction in mitochondrial potential in human OV2008 cells at 2 uM incubated for 12 hrs by Alexa Fluor 488 annexin V and mito-tracker red CMXRos dye staining based flow cytometry; assay type: functional, cell-based; summary of the method: as §2
A2780 [10] = experiment: Reduction in mitochondrial potential in human A2780 cells at 2 uM incubated for 12 hrs by Alexa Fluor 488 annexin V and mito-tracker red CMXRos dye staining based flow cytometry; assay type: functional, cell-based; summary of the method: as §2
2008 [11] = experiment: Induction of cell cycle arrest in human OV2008 cells assessed as increase in cell accumulation at subG1 phase at 2 to 4 uM incubated for 12 hrs by propidium iodide staining based flow cytometry; assay type: functional
Summary of the method: (§3)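 OV2008 cells were plated at 1x10^6 cells/well and incubated with 0, 2 or 4 µM for 12 h. Cells were trypsinised, washed and resuspended in ice-cold PBS, then stained with propidium iodide for at least 15 min. Phase distribution was measured by flow cytometry. Means ± SD of three independent experiments in triplicate.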

2008 [12] = experiment: Induction of cell cycle arrest in human OV2008 cells assessed as cell accumulation at G2 phase at 2 uM incubated for 12 hrs by propidium iodide staining based flow cytometry (reference value: 2.5%); assay type: functional; summary of the method: as §3
2008 [13] = experiment: Induction of cell cycle arrest in human OV2008 cells assessed as cell accumulation at G2 phase at 4 uM incubated for 12 hrs by propidium iodide staining based flow cytometry (reference value: 2.5%); assay type: functional; summary of the method: as §3
Homo sapiens = organism: Homo sapiens; experiment: Inhibition of tubulin alpha in human OV2008 cells assessed as induction of disturbance in cellular microtubule shape and integrity by measuring loss in microtubule long spindle shape at 2 to 4 uM after overnight incubation by immunofluorescence analysis; assay type: cell-based

## O=C(/C=C/c1cccc(OCc2ccccc2)c1)c1ccc(O)cc1
ZR-75-1
  IC50: 4.9 µM
BT-20
  IC50: 5.1 µM
DU-145
  IC50: 6.3 µM
PANC-1
  IC50: 2.6 µM
A2780 [1]
  IC50: 1 µM
[2]
  IC50: 8.5 µM
[3]
  selectivity ratio at 68 h: 6 to 30
[4]
  selectivity ratio at 68 h: 6 to 30
[5]
  selectivity ratio at 68 h: 6 to 30
A2780 [6]
  Activity: Active
2008 [7]
  inhibition: Active
A2780 [8]
  Activity: 38%
2008 [9]
  Activity: Active
A2780 [10]
  Activity: Active
2008 [11]
  Activity: Dose-dependent effect
2008 [12]
  Activity: 2.7%
2008 [13]
  Activity: 1.9%
Homo sapiens
  inhibition: Active
